Published values pooled from the literature.
Compare with care: the assays were run in different laboratories.
Target: Ephrin type-A receptor 1 (EPHA1, Homo sapiens, UniProt P21709)
One construct used (P21709 26-976): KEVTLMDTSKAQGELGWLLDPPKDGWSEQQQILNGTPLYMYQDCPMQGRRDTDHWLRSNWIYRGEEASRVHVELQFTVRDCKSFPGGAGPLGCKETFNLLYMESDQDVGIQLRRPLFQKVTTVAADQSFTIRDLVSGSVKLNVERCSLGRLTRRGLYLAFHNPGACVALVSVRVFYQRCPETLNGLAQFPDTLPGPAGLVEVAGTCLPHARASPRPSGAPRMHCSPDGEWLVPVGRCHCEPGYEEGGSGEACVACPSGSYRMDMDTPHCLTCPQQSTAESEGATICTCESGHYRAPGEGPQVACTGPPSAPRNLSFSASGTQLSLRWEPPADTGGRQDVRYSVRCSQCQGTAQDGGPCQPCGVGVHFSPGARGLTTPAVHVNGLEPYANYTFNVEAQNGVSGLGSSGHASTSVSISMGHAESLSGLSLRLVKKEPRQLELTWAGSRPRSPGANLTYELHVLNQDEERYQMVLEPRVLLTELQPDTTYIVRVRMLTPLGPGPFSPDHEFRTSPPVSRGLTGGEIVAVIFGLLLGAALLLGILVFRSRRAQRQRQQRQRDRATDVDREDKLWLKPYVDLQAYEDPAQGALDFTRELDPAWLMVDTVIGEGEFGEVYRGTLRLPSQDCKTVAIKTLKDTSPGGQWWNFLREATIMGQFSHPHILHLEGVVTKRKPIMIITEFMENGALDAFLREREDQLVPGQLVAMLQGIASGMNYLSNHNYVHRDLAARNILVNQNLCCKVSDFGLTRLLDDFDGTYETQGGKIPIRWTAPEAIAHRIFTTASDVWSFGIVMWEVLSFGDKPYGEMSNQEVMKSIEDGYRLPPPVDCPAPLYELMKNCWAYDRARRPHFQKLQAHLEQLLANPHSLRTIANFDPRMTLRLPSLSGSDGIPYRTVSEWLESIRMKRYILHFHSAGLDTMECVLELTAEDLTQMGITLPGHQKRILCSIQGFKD

Compound	effect on	technique	tested at	remaining binding [%]
C[C@H]1CCN(c2nccc(-c3cnn4ncccc34)n2)C1	binding	–	1 µM	84
O=C(NCCCN1CCOCC1)c1ccc(Nc2ncc(Cl)c(-c3ccc(Cl)s3)n2)cc1	binding	competition with immobilised ligand	1 µM	46
Nc1ncc2c(n1)-c1c([nH]c3ccc(C#CC4CC4)cc13)CCCC2	binding	competition with immobilised ligand	1 µM	89
Cc1nccc(COC(=O)N2C[C@@H]3[C@@H](CNC(=O)c4ccc5[nH]nnc5c4)[C@@H]3C2)n1	cell-free assay	competition with immobilised ligand	1 µM	100
O=C(c1ccc(Nc2nccc(-c3cc4ccccc4s3)n2)cc1)N1CCC(N2CCCC2)CC1	binding	competition with immobilised ligand	1 µM	32
C[C@@H](c1ccc(-n2cnc3c(N)ncnc32)cc1)N1CCc2nn(C)c(Cc3ccccc3)c2C1=O	binding	competition with immobilised ligand	0.1 µM	87
COc1cnc(Nc2cccc(S(N)(=O)=O)c2)nc1N1CCN(c2ccccc2)CC1	binding	competition with immobilised ligand	1 µM	100
N[C@@H]1CCN(c2nccc(-c3cnn4ncccc34)n2)C1	binding	–	1 µM	100
CC(=O)N1CCC(c2ccc(C(=O)NC3=NCCN3)cc2C(F)(F)F)CC1	cell-free assay	competition with immobilised ligand	1 µM	88
CN(C)c1ncc(F)c(-c2cnn3ncccc23)n1	binding	–	1 µM	98
O=C(c1ccc(Nc2ncc(Cl)c(-c3ccc(Cl)s3)n2)cc1)N1CCC(N2CCCC2)CC1	binding	competition with immobilised ligand	1 µM	32
O=C(NCC1CCOCC1)c1n[nH]cc1NC(=O)c1c(F)cccc1F	binding	competition with immobilised ligand	1 µM	100
CCC(=O)N[C@H]1CC[C@@H](C(=O)N(C)c2ccc(-c3nc4ccccc4o3)cc2)C1	cell-free assay	competition with immobilised ligand	1 µM	100
C=CC(=O)N1CCC(C(=O)NCC(=O)N2CCN(c3nc(-c4cnc(N)nc4C(F)F)nc(N4CCOCC4)n3)CC2)CC1	binding	competition with immobilised ligand	1 µM	100
COc1ccc2cc(OCC3(C(=O)O)CN(C(=O)c4ccc(F)cc4)C3)ccc2c1	cell-free assay	competition with immobilised ligand	1 µM	83
CC1CCCN1c1nccc(-c2cnn3ncccc23)n1 (stereo not drawn)	binding	–	1 µM	96
COc1cnc(Nc2cccc(S(N)(=O)=O)c2)nc1N1CCN(c2ccccc2)C(=O)C1	binding	competition with immobilised ligand	1 µM	90
CC(=O)C1=C(C)N(c2cccc(C(F)(F)F)c2)C(=O)N[C@@H]1c1ccc(C#N)nc1	cell-free assay	competition with immobilised ligand	1 µM	100
CN(C)c1nccc(-c2cnc3ncccn23)n1	binding	–	1 µM	93
CNC(=O)Nc1ccc2c(c1)CC[C@@]21OC(=O)N(CC(=O)N(Cc2ccc(F)cc2)[C@@H](C)C(F)(F)F)C1=O	cell-free assay	competition with immobilised ligand	1 µM	88
CN(C)c1nccc(-c2cnn3ncccc23)n1	binding	–	1 µM	46
